Shown are actives, neighbours in structure and some others; about 4.9% of the full set was active somewhere.
STAT1 act = increases IFN-gamma driven STAT1 reporter signal. NIH 3T3 STAT1-luciferase reporter, luminescence; 100% = IFN-gamma alone, no compound. activation (% of control), % at 5.5 µM. 200,000 tested, 2.6% active;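 active = activation above the screen-wide mean activation plus 3 SD, cut at about 130% in these data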
STAT1 inh = reduces IFN-gamma driven STAT1 reporter signal; inhibition, % at 5.5 µM; 200,000 tested, 0.35% active; NIH 3T3 STAT1-luciferase reporter, luminescence;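 active = inhibition above a set limit, the mean inhibition across all tested compounds plus 3 SD, cut at about 34% in these data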
STAT3 inh-1 = reduces IL-6 driven STAT3 reporter signal; 190,000 tested, 0.89% active; U3A cells, IL-6 STAT3-luciferase reporter, luminescence; host cell line lacks STAT1; inhibition, % at 5.5 µM; AID 862;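 active = inhibition above the mean inhibition across all screened compounds plus 3 SD, cut at about 44% in these data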
APP 5'UTR act = activates APP 5'UTR luciferase reporter; SH-SY5Y APP 5'UTR luciferase reporter, luminescence; zero percent = DMSO vehicle wells; activation, % at 2 µM; AID 1276; 190,000 tested, 1% active;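 active = activation above a set limit, based on mean plus 3 SD of controls, cut at about 140% in these data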
STAT3 activator = STAT3 signaling activation; U3A cells, IL-6 STAT3-luciferase reporter, luminescence; 100% = signal with IL-6 EC80 alone; activation (% of control), % at 5.6 µM; 190,000 tested, 0.91% active;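 active = activation above the screen-wide mean of compound activation plus 3 SD, cut at about 130% in these data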
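Test system: STAT3-luciferase reporter U3A cells; Detection: reporter luminescence signal; Times: 1 h compound pre-exposure, 6 h IL-6 stimulation, 37 °C; Benchmarks: IL-6-only high control; Also added: IL-6 stimulus at 33 ng/mL final.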
NF-kB neuron act = raises NF-kB expression in human neuronal cells; NF-kB reporter expression; hits give high values; fold change at 12.5 µM; 190,000 tested, 1.6% active; in the data active = fold change above about 3.3
STAT3 inh-2 = confirmation of STAT3 signaling inhibitors. shares compounds with STAT3 inh-1. inhibition, % at 5.7 µM. U3A cells, IL-6 STAT3 luciferase reporter, luminescence; cell line lacks STAT1. 1,200 tested, 45% active;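 active = inhibition above the hit cutoff computed for the primary STAT3 screen, cut at about 44% in these data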
NFkB inh 2 = NF-kappaB inhibition in STAT3 inhibitor counter-screen; inhibition, % at 5.7 µM; 1,200 tested, 36% active; AID 1308; shares compounds with STAT3 inh-1; HEK293T NF-kB luciferase reporter, TNF-alpha induced;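 active = inhibition above the mean of solvent-only control wells plus 3 SD, cutoff set per campaign, cut at about 13% in these data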
STAT1 inh STAT3c = counter-screen for STAT3 inhibitors: STAT1 inhibition; shares compounds with STAT3 inh-1; NIH 3T3 STAT1-luciferase reporter, IFN-gamma induced, luminescence; inhibition, % at 5.7 µM; 1,200 tested, 27% active; AID 1317;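 active = inhibition above the mean plus 3 SD of solvent-only control wells, limit set per screening run, cut at about 16% in these data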
Of the large screens only hits and unclear results are named; the others gave an inactive call (follow-up assays come after a bar, where shown).

Cc1cc(C)n2ncc(C(=O)NCc3ccc(Cl)cc3)c2n1	none
Cc1cccc(NC(=O)CC2SC(=O)N(c3ccccc3)C2=O)c1 (centres undefined)	none
Clc1ccc(-c2cn3nc4c(nc3n2)CCCC4)cc1	STAT3 inh-1 51, APP 5'UTR act 191 | STAT3 inh-2 inactive | NFkB inh 2 inactive | STAT1 inh STAT3c inactive
CCC1=Nc2cc(C(=O)NCCCOC)ccc2Sc2ccccc21	none
C=CC[n+]1c(-c2ccc(C)cc2)csc1Nc1ccc(NC(C)=O)cc1	STAT3 inh-1 62.7 | STAT3 inh-2 51.5 | NFkB inh 2 17.9 | STAT1 inh STAT3c inactive
Cc1[nH]nc2c1C(c1ccsc1)C1=C(CC(C)(C)CC1=O)N2 (centres undefined)	none
O=c1c2ccccc2nc(N/N=C/c2c(O)ccc3ccccc23)n1O	STAT3 inh-1 46.5 | STAT3 inh-2 inactive | NFkB inh 2 21.4 | STAT1 inh STAT3c inactive
COC(=O)c1[nH]c2cc(C)ccc2c1NC(=O)CN1CCN(c2ccccc2OC)CC1	none
c1ccc(CNc2nc(-c3cccnc3)cs2)cc1	none
CC(=O)c1coc2c1cc(O)c1ccccc12	none
C/C(=N\NC(=O)c1ccccc1O)c1cccs1	STAT3 inh-1 60.7, NF-kB neuron act 3.59 | STAT3 inh-2 inactive | NFkB inh 2 inactive | STAT1 inh STAT3c inactive
CCOCCCNC(=O)c1cc(=O)n(Cc2cccc(C)c2)c2ccccc12	none
CC(Sc1nc(-c2ccc(F)cc2)cs1)C(=O)Nc1ccc(Cl)cn1 (centres undefined)	none
COc1cccc2cc(C(=O)N3CCCCC3C)c(=O)oc12 (centres undefined)	none
CCCCNc1cc(C)nc(NCc2ccccc2)n1	STAT3 inh-1 43.9 | STAT3 inh-2 inactive | NFkB inh 2 13.1 | STAT1 inh STAT3c 27.1
N/C(Cc1cccc2ccccc12)=N\OC(=O)c1cccs1	none
Cc1c(NC(=O)CSc2nnc(Nc3ccccc3)s2)c(=O)n(-c2ccccc2)n1C	none
Cc1oc(-c2ccc3c(c2)OCCO3)cc1C(=O)O	STAT3 inh-1 64 | STAT3 inh-2 93 | NFkB inh 2 56 | STAT1 inh STAT3c 74
Cc1cc(C(=O)CSc2nc(N)cc(=O)[nH]2)c(C)n1CCc1ccc(F)cc1	STAT3 inh-1 46.0 | STAT3 inh-2 inactive | NFkB inh 2 inactive | STAT1 inh STAT3c inactive
COc1cccc(/C=N/Nc2nccnc2Cl)c1O	STAT3 inh-1 82.9, NF-kB neuron act 6.15 | STAT3 inh-2 inactive | NFkB inh 2 24.2 | STAT1 inh STAT3c inactive
O=C(Nc1ccccc1)Nc1ncc([N+](=O)[O-])s1	STAT3 inh-1 54.4, NF-kB neuron act 4.09 | STAT3 inh-2 inactive | NFkB inh 2 inactive | STAT1 inh STAT3c inactive
O=C(NC1CCN(Cc2ccccc2)CC1)c1ccc2c(c1)[nH]c(=O)n2Cc1ccc(F)cc1	STAT3 inh-1 47.4 | STAT3 inh-2 51.1 | NFkB inh 2 17.1 | STAT1 inh STAT3c inactive
COC(=O)N/N=C/c1c(C)cc(C)cc1C	none
CCN1CCN(S(=O)(=O)c2cc(OCC(=O)NC3CCCCC3)c(C)cc2Cl)CC1	STAT3 inh-1 77.2 | STAT3 inh-2 56.9 | NFkB inh 2 19.1 | STAT1 inh STAT3c inactive
Cc1cccc(NC(=S)N(CCN(C)C)Cc2cccs2)c1	none
CC(=O)c1sc2nc(C)cc(C)c2c1N	none
O=c1[nH]c(N2CCOCC2)nc2c1CCCC2	STAT3 inh-1 97 | STAT3 inh-2 inactive | NFkB inh 2 inactive | STAT1 inh STAT3c inactive
CCn1nnc(NC(=O)c2ccc(-c3ccccc3[N+](=O)[O-])o2)n1	none
Cc1cc(/C=N/NC(=O)c2cccs2)c(C)n1-c1ccccc1	STAT3 inh-1 67.6, APP 5'UTR act 162.8 | STAT3 inh-2 inactive | NFkB inh 2 27.4 | STAT1 inh STAT3c inactive
O=C(Nc1ccc2c(c1)OCO2)N1CCN(Cc2ccco2)CC1	STAT3 inh-1 44.7 | STAT3 inh-2 inactive | NFkB inh 2 inactive | STAT1 inh STAT3c inactive
NNC(=O)c1ccc(COc2cccc3ccccc23)cc1	none
O=C(c1ccc(Cl)c(Cl)c1)c1cnc(Nc2ccccc2)s1	none
O=C(N/N=C/c1ccc(F)c(F)c1)c1cc2c(s1)-c1ccccc1CC2	none
CC(=O)N1CCc2cc(C(=O)CN3CCN(c4cccc(Cl)c4)CC3)ccc21	STAT3 inh-1 45.1 | STAT3 inh-2 inactive | NFkB inh 2 inactive | STAT1 inh STAT3c inactive
CC(C)c1ccc(NC(=O)c2csnn2)cc1	STAT1 act 146.0, STAT3 inh-1 45.0, NF-kB neuron act 7.58 | STAT3 inh-2 inactive | NFkB inh 2 inactive | STAT1 inh STAT3c inactive
COc1cccc(C(=O)Cn2c(=N)n(C)c3ccccc32)c1	STAT3 inh-1 46, APP 5'UTR act 229, NF-kB neuron act 4.4 | STAT3 inh-2 inactive | NFkB inh 2 inactive | STAT1 inh STAT3c inactive
COC(=O)c1sccc1N/N=C/c1cccc(OC)c1O	STAT3 inh-1 60.3, APP 5'UTR act 180.0, NF-kB neuron act 3.6 | STAT3 inh-2 inactive | NFkB inh 2 inactive | STAT1 inh STAT3c inactive
CCOC(=O)c1sc(NC(=O)Nc2ccccc2F)nc1C	STAT3 inh-1 74.7, APP 5'UTR act 162.3 | STAT3 inh-2 60.8 | NFkB inh 2 39.1 | STAT1 inh STAT3c inactive
CCN(CC)c1ccc(/C=C/c2nc3ccccc3s2)cc1	STAT3 inh-1 66.0 | STAT3 inh-2 inactive | NFkB inh 2 inactive | STAT1 inh STAT3c inactive
COc1ccc(/C=N/Nc2nncc3ccccc23)cc1	STAT3 inh-1 64.2, APP 5'UTR act 188.4 | STAT3 inh-2 70.6 | NFkB inh 2 51.1 | STAT1 inh STAT3c 33.0
O=C(N/N=C/c1ccc(COc2ccc(Br)cc2)o1)c1ccco1	none
CCOC(=O)N1CCC(NC(=O)C2CCCN(Cc3nc(-c4cccc(Cl)c4)oc3C)C2)CC1 (centres undefined)	STAT3 inh-1 53.6 | STAT3 inh-2 inactive | NFkB inh 2 13.4 | STAT1 inh STAT3c 24.0

Compound activity deposited in PubChem by several laboratories.
